The term pIC50 denotes the negative decadic logarithm of the IC50, by convention in mol/L. Low readings indicate a large IC50, high ones a small IC50. As a reminder, the IC50 is the concentration that gives 50% inhibition.

Each structure is given as a SMILES string.

The first assay in a line: Inhibition of HIV-1 gp120-CD4 (unknown origin) interaction. Also noted: species or system Human immunodeficiency virus 1. Put shortly:
(§1)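 Capture ELISA for gp120–CD4 binding. Compounds diluted in diluent buffer over 0.1–1000 ng/ml and added with positive reference CD4 (1000 ng/ml). The CD4 standard ran in twofold dilutions from 1000 to 0.5 ng/ml. Incubation 1 h at room temperature, three washes, then conjugate at 1:100 for 1 h. TMB for 10 min, reaction stopped, absorbance read at 450 nm; IC50 derived.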
Compound `C[C@@H]1CN(S(=O)(=O)c2c[nH]c3ncccc23)CCN1C(=O)c1ccccc1` showed a pIC50 of 4.886.
For `COc1ncc(OC)c2c(C(=O)C(=O)N3CCN(C(=O)c4ccccc4)CC3)c[nH]c12`, the pIC50 is given as 7.588.
The same measure, in the same setting: next, `C[C@@H]1CN(C(=O)c2ccccc2)CCN1S(=O)(=O)c1c[nH]c2c(-n3nccn3)ccc(F)c12`: 6.699.
On the same count and under the same terms, to `C[C@H]1CN(C(=O)c2ccccc2)CCN1S(=O)(=O)c1c[nH]c2ncccc12` belongs 6.066; to `C[C@H]1CN(C(=O)c2ccccc2)CCN1S(=O)(=O)c1c[nH]c2c(F)c(F)c(F)c(F)c12`, 5.328.
Same read-out and setting: next, `COc1cccc2[nH]cc(S(=O)(=O)N3CCN(C(=O)c4ccccc4)C[C@@H]3C)c12`: 5.372; `C[C@H]1CN(C(=O)c2ccccc2)CCN1S(=O)(=O)c1c[nH]c2ccc(F)cc12`: 5.444; `C[C@H]1CN(C(=O)c2ccccc2)CCN1S(=O)(=O)c1c[nH]c2c(-n3ccnn3)ccc(F)c12`: 6.824.
With `C[C@H]1CN(C(=O)c2ccccc2)CCN1S(=O)(=O)c1c[nH]c2c(-n3cncn3)ccc(F)c12`, the pIC50 came out at 6.301.
The same measure, in the same setting: next, `C[C@H]1CN(C(=O)c2ccccc2)CCN1S(=O)(=O)c1c[nH]c2c(-n3ccnc3)nccc12`: 7.097; `C[C@H]1CN(C(=O)c2ccccc2)CCN1S(=O)(=O)c1c[nH]c2c(-n3cncn3)nccc12`: 6.824.
Still for that read-out and setting: next, `C[C@H]1CN(C(=O)c2ccccc2)CCN1S(=O)(=O)c1c[nH]c2c(-n3nccn3)ncc(F)c12`: 6.208; `C[C@H]1CN(C(=O)c2ccccc2)CCN1S(=O)(=O)c1c[nH]c2c(-n3ccnc3)ncc(F)c12`: 7.444; `COc1ncc(OC)c2c(C(=O)C(=O)N3CCN(C(=O)c4ccccc4)C[C@@H]3C)c[nH]c12`: 8.301.
Still for that read-out and setting: to `C[C@H]1CN(C(=O)c2csc(Br)n2)CCN1S(=O)(=O)c1c[nH]c2ncccc12` belongs 6.377.
Consider `C[C@H]1CN(C(=O)c2csc(N)n2)CCN1S(=O)(=O)c1c[nH]c2ncccc12`, for which the pIC50 is recorded as 6.284.
Same read-out and setting: next, `Cc1csc(C(=O)N2CCN(S(=O)(=O)c3c[nH]c4ncccc34)[C@@H](C)C2)c1`: 5.721; `Cc1ccc(C(=O)N2CCN(S(=O)(=O)c3c[nH]c4ncccc34)[C@@H](C)C2)s1`: 5.638; `C[C@H]1CN(C(=O)c2ccn(C)n2)CCN1S(=O)(=O)c1c[nH]c2ncccc12`: 5.62.
For `C[C@H]1CN(C(=O)c2cc3ccccc3o2)CCN1S(=O)(=O)c1c[nH]c2ncccc12`, the pIC50 was found to be 5.523.
In turn, `C[C@H]1CN(C(=O)c2ccccn2)CCN1S(=O)(=O)c1c[nH]c2ncccc12` registered a pIC50 of 5.481.
Still for that read-out and setting: next, `C[C@H]1CN(C(=O)c2cnccn2)CCN1S(=O)(=O)c1c[nH]c2ncccc12`: 5.041.
The same measure, in the same setting: to `CC[C@H]1CN(C(=O)c2ccccc2)CCN1S(=O)(=O)c1c[nH]c2ncccc12` belongs 4.796.
The same measure, in the same setting: next, `C[C@H]1CN(C(=O)c2ccccc2)CCN1S(=O)(=O)c1c[nH]c2ccccc12`: 6.367; `C[C@H]1CN(C(=O)c2ccccc2)CCN1S(=O)(=O)c1c[nH]c2cccc(F)c12`: 6.699; `C[C@H]1CN(C(=O)c2ccccc2)CCN1S(=O)(=O)c1c[nH]c2c(F)ccc(F)c12`: 6.432.
For `COc1cc[nH]c2ncc(C(=O)C(=O)N3CCN(C(=O)c4ccccc4)C[C@@H]3C)c1-2`, the pIC50 is listed as 8.097.
The same measure, in the same setting: next, `C[C@H]1CN(C(=O)c2ccccc2)CCN1C(=O)C(=O)c1c[nH]c2ncccc12`: 7.523; `O=C(c1ccccc1)N1CCN(S(=O)(=O)c2c[nH]c3ncccc23)CC1`: 4.657.
Same read-out and setting: to `O=C(C(=O)N1CCN(C(=O)c2ccccc2)CC1)c1c[nH]c2ncccc12` belongs 6.284.

The next assay in a line: Inhibition of HIV1 gp120-CD4 (unknown origin) interaction after 1 hr by ELISA. Also noted: species or system Human immunodeficiency virus 1. Put shortly:
as §1
Background: In an ELISA, binding on a coated surface is turned into a signal by an enzyme label.
`O=C(NCc1nc2ccccc2[nH]1)NCc1nc2ccccc2[nH]1` came in with an IC50 of 247 nM.
Still for that read-out and setting: to `S=C(Nc1ccc(-c2nc3ccccc3[nH]2)cc1)Nc1ccc(-c2nc3ccccc3[nH]2)cc1` belongs 126 nM; to `S=C(NCc1nc2ccccc2[nH]1)NCc1nc2ccccc2[nH]1`, 13 nM.
On the same count and under the same terms, to `O=C(Nc1ccc(Cc2nc3ccccc3[nH]2)cc1)Nc1ccc(Cc2nc3ccccc3[nH]2)cc1` belongs 197 nM; to `S=C(Nc1ccc(Cc2nc3ccccc3[nH]2)cc1)Nc1ccc(Cc2nc3ccccc3[nH]2)cc1`, 149 nM; to `O=C(Nc1ccc(-c2nc3ccccc3[nH]2)cc1)Nc1ccc(-c2nc3ccccc3[nH]2)cc1`, 188 nM.

The record behind these values is ChEMBL document CHEMBL2413066, “Molecular docking guided structure based design of symmetrical N,N'-disubstituted urea/thiourea as HIV-1 gp120-CD4 binding inhibitors” (Bioorg Med Chem, 2013).
